The first assay relates to HeLa. The assay can be described thus: Potentiation of ionizing radiation-induced cytotoxicity in human HeLa cells assessed as dose modification ratio at 0.1 uM pretreated 1 hr before 2 Gy ionizing radiation by Giemsa staining relative untreated control. The format is functional. The procedure, abridged: (§1)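 HeLa cells seeded in six-well dishes and left overnight at 37 °C/5% CO2. Compound or vehicle given 1 h before a single 2 Gy X-ray dose, then incubated overnight. Medium replaced without compound and cells grown 6-8 days. Colonies Giemsa-stained and counted automatically. DMR is % survival at 2 Gy without compound divided by % survival at 2 Gy with compound.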
As to `O=C(CN1CCNCC1)Nc1ccc(-c2cccn3c(=O)cc(N4CCOCC4)nc23)c2sc3ccccc3c12`, the Ratio amounted to 1.5.

Consider `CC(C)NC(=O)CN1CCN(CC(=O)Nc2ccc(-c3cccn4c(=O)cc(N5CCOCC5)nc34)c3oc4ccccc4c23)CC1`, for which the Ratio worked out at 1.7.

As to `COCCN1CCN(CC(=O)Nc2ccc(-c3cccn4c(=O)cc(N5CCOCC5)nc34)c3sc4ccccc4c23)CC1`, the Ratio stood at 4.

For `O=C(CCN1CCCCC1)Nc1ccc(-c2cccc3c(=O)cc(N4CCOCC4)[nH]c23)c2oc3ccccc3c12`, the Ratio is 1.

`O=C(CCN1CCCCC1)Nc1ccc(-c2cccn3c(=O)cc(N4CCOCC4)nc23)c2oc3ccccc3c12`: the Ratio came out at 2.5.

With `O=C(CN(CCO)CCO)Nc1ccc(-c2cccn3c(=O)cc(N4CCOCC4)nc23)c2sc3ccccc3c12`, the Ratio turned out to be 1.1.

Consider `C[C@@H]1CN(CCC(=O)Nc2ccc(-c3cccn4c(=O)cc(N5CCOCC5)nc34)c3sc4ccccc4c23)C[C@H](C)O1`, for which the Ratio came out at 4.6.

As for `O=C(CCN1CCCCC1)Nc1ccc(-c2cccn3c(=O)cc(N4CCOCC4)nc23)c2sc3ccccc3c12`, the Ratio is given as 14.3.

For the compound `CN1CCN(CC(=O)Nc2ccc(-c3cccn4c(=O)cc(N5CCOCC5)nc34)c3oc4ccccc4c23)CC1`, the Ratio came out at 1.1.

For `COc1ccc(CNCCC(=O)Nc2ccc(-c3cccn4c(=O)cc(N5CCOCC5)nc34)c3sc4ccccc4c23)cc1`, the Ratio was 6.7.

In the case of `O=C(CN1CCN(CCO)CC1)Nc1ccc(-c2cccc3c(=O)cc(N4CCOCC4)[nH]c23)c2oc3ccccc3c12`, the Ratio turned out to be 1.3.

For `O=C(CCN1CCOCC1)Nc1ccc(-c2cccn3c(=O)cc(N4CCOCC4)nc23)c2sc3ccccc3c12`, the Ratio came out at 6.2.

For `CCN1CCN(CC(=O)Nc2ccc(-c3cccc4c(=O)cc(N5CCOCC5)[nH]c34)c3oc4ccccc4c23)CC1`, the Ratio is 1.2.

In the case of `C[C@@H]1CN(CCC(=O)Nc2ccc(-c3cccc4c(=O)cc(N5CCOCC5)[nH]c34)c3oc4ccccc4c23)C[C@H](C)O1`, the Ratio is given as 0.8.

On to `CCN1CCN(CC(=O)Nc2ccc(-c3cccn4c(=O)cc(N5CCOCC5)nc34)c3sc4ccccc4c23)CC1`, for which the Ratio was 1.4.

In the case of `O=C(CCNCCCN1CCOCC1)Nc1ccc(-c2cccn3c(=O)cc(N4CCOCC4)nc23)c2sc3ccccc3c12`, the Ratio stood at 1.7.

With `CC(=O)N1CCN(CCC(=O)Nc2ccc(-c3cccn4c(=O)cc(N5CCOCC5)nc34)c3sc4ccccc4c23)CC1`, the Ratio is on record as 2.1.

As for `CN1CCN(CC(=O)Nc2ccc(-c3cccn4c(=O)cc(N5CCOCC5)nc34)c3sc4ccccc4c23)CC1`, the Ratio is reported as 2.4.

Another assay concerns HeLa. The assay can be described thus: Potentiation of ionizing radiation-induced cytotoxicity in human HeLa cells assessed as dose modification ratio at 0.5 uM pretreated 1 hr before 2 Gy ionizing radiation by Giemsa staining relative untreated control. The assay is classed as functional. The method, boiled down:
as §1
For the compound `O=C(CN1CCNCC1)Nc1ccc(-c2cccn3c(=O)cc(N4CCOCC4)nc23)c2sc3ccccc3c12`, the Ratio came to 6.2.

`CC(C)NC(=O)CN1CCN(CC(=O)Nc2ccc(-c3cccn4c(=O)cc(N5CCOCC5)nc34)c3oc4ccccc4c23)CC1`: the Ratio stood at 13.

Consider `COCCN1CCN(CC(=O)Nc2ccc(-c3cccn4c(=O)cc(N5CCOCC5)nc34)c3sc4ccccc4c23)CC1`, for which the Ratio is 14.4.

With `O=C(CCN1CCCCC1)Nc1ccc(-c2cccc3c(=O)cc(N4CCOCC4)[nH]c23)c2oc3ccccc3c12`, the Ratio was 1.1.

With `O=C(CCN1CCCCC1)Nc1ccc(-c2cccn3c(=O)cc(N4CCOCC4)nc23)c2oc3ccccc3c12`, the Ratio was 1.

For the compound `O=C(CN(CCO)CCO)Nc1ccc(-c2cccn3c(=O)cc(N4CCOCC4)nc23)c2sc3ccccc3c12`, the Ratio was found to be 3.8.

As to `C[C@@H]1CN(CCC(=O)Nc2ccc(-c3cccn4c(=O)cc(N5CCOCC5)nc34)c3sc4ccccc4c23)C[C@H](C)O1`, the Ratio is on record as 4.6.

On to `O=C(CCN1CCCCC1)Nc1ccc(-c2cccn3c(=O)cc(N4CCOCC4)nc23)c2sc3ccccc3c12`, for which the Ratio was found to be 14.3.

In the case of `CN1CCN(CC(=O)Nc2ccc(-c3cccn4c(=O)cc(N5CCOCC5)nc34)c3oc4ccccc4c23)CC1`, the Ratio amounted to 4.3.

In the case of `COc1ccc(CNCCC(=O)Nc2ccc(-c3cccn4c(=O)cc(N5CCOCC5)nc34)c3sc4ccccc4c23)cc1`, the Ratio amounted to 6.7.

Regarding `O=C(CN1CCN(CCO)CC1)Nc1ccc(-c2cccc3c(=O)cc(N4CCOCC4)[nH]c23)c2oc3ccccc3c12`, the Ratio was found to be 1.5.

`O=C(CCN1CCOCC1)Nc1ccc(-c2cccn3c(=O)cc(N4CCOCC4)nc23)c2sc3ccccc3c12`: the Ratio is 6.2.

For `CCN1CCN(CC(=O)Nc2ccc(-c3cccc4c(=O)cc(N5CCOCC5)[nH]c34)c3oc4ccccc4c23)CC1`, the Ratio stood at 3.6.

As to `C[C@@H]1CN(CCC(=O)Nc2ccc(-c3cccc4c(=O)cc(N5CCOCC5)[nH]c34)c3oc4ccccc4c23)C[C@H](C)O1`, the Ratio was found to be 0.9.

`CCN1CCN(CC(=O)Nc2ccc(-c3cccn4c(=O)cc(N5CCOCC5)nc34)c3sc4ccccc4c23)CC1`: the Ratio turned out to be 7.7.

Regarding `O=C(CCNCCCN1CCOCC1)Nc1ccc(-c2cccn3c(=O)cc(N4CCOCC4)nc23)c2sc3ccccc3c12`, the Ratio is 1.7.

Consider `CC(=O)N1CCN(CCC(=O)Nc2ccc(-c3cccn4c(=O)cc(N5CCOCC5)nc34)c3sc4ccccc4c23)CC1`, for which the Ratio is 2.1.

With `CN1CCN(CC(=O)Nc2ccc(-c3cccn4c(=O)cc(N5CCOCC5)nc34)c3sc4ccccc4c23)CC1`, the Ratio came out at 9.2.

Test system in the next assay: not listed separately
The assay can be described thus: Inhibition of DNA-PK isolated from human HeLa cell extract assessed as reduction in p53 Ser15 phosphorylation by chemiluminescence assay. The format is cell-free.
Take `O=C(CN1CCNCC1)Nc1ccc(-c2cccn3c(=O)cc(N4CCOCC4)nc23)c2sc3ccccc3c12`: the IC50 is 25 nM.

Consider `CC(C)NC(=O)CN1CCN(CC(=O)Nc2ccc(-c3cccn4c(=O)cc(N5CCOCC5)nc34)c3oc4ccccc4c23)CC1`, for which the IC50 was 36 nM.

Take `COCCN1CCN(CC(=O)Nc2ccc(-c3cccn4c(=O)cc(N5CCOCC5)nc34)c3sc4ccccc4c23)CC1`: the IC50 worked out at 22 nM.

As for `O=C(CCN1CCCCC1)Nc1ccc(-c2cccc3c(=O)cc(N4CCOCC4)[nH]c23)c2oc3ccccc3c12`, the 50% inhibitory concentration (IC50) was 314 nM.

Take `O=C(CCN1CCCCC1)Nc1ccc(-c2cccn3c(=O)cc(N4CCOCC4)nc23)c2oc3ccccc3c12`: the half-inhibitory concentration (IC50) is 21 nM.

Take `O=C(CN(CCO)CCO)Nc1ccc(-c2cccn3c(=O)cc(N4CCOCC4)nc23)c2sc3ccccc3c12`: the IC50 was determined as 29 nM.

For `C[C@@H]1CN(CCC(=O)Nc2ccc(-c3cccn4c(=O)cc(N5CCOCC5)nc34)c3sc4ccccc4c23)C[C@H](C)O1`, the IC50 is 27 nM.

As for `O=C(CCN1CCCCC1)Nc1ccc(-c2cccn3c(=O)cc(N4CCOCC4)nc23)c2sc3ccccc3c12`, the IC50 was determined as 28 nM.

Regarding `CN1CCN(CC(=O)Nc2ccc(-c3cccn4c(=O)cc(N5CCOCC5)nc34)c3oc4ccccc4c23)CC1`, the 50% inhibitory concentration (IC50) came to 30 nM.

Consider `COc1ccc(CNCCC(=O)Nc2ccc(-c3cccn4c(=O)cc(N5CCOCC5)nc34)c3sc4ccccc4c23)cc1`, for which the half-maximal inhibitory concentration (IC50) came to 12 nM.

Consider `O=C(CN1CCN(CCO)CC1)Nc1ccc(-c2cccc3c(=O)cc(N4CCOCC4)[nH]c23)c2oc3ccccc3c12`, for which the IC50 was found to be 39 nM.

For the compound `O=C(CCN1CCOCC1)Nc1ccc(-c2cccn3c(=O)cc(N4CCOCC4)nc23)c2sc3ccccc3c12`, the IC50 was determined as 86 nM.

In the case of `CCN1CCN(CC(=O)Nc2ccc(-c3cccc4c(=O)cc(N5CCOCC5)[nH]c34)c3oc4ccccc4c23)CC1`, the 50% inhibitory concentration (IC50) is 77 nM.

With `C[C@@H]1CN(CCC(=O)Nc2ccc(-c3cccc4c(=O)cc(N5CCOCC5)[nH]c34)c3oc4ccccc4c23)C[C@H](C)O1`, the IC50 stood at 151 nM.

For `CCN1CCN(CC(=O)Nc2ccc(-c3cccn4c(=O)cc(N5CCOCC5)nc34)c3sc4ccccc4c23)CC1`, the concentration for half-maximal inhibition (IC50) came to 18 nM.

For the compound `O=C(CCNCCCN1CCOCC1)Nc1ccc(-c2cccn3c(=O)cc(N4CCOCC4)nc23)c2sc3ccccc3c12`, the IC50 came to 29 nM.

Turning to `CC(=O)N1CCN(CCC(=O)Nc2ccc(-c3cccn4c(=O)cc(N5CCOCC5)nc34)c3sc4ccccc4c23)CC1`, the 50% inhibitory concentration (IC50) is 32 nM.

For `CN1CCN(CC(=O)Nc2ccc(-c3cccn4c(=O)cc(N5CCOCC5)nc34)c3sc4ccccc4c23)CC1`, the IC50 came to 24 nM.

Source of the values: ChEMBL document CHEMBL1629444, “DNA-dependent protein kinase (DNA-PK) inhibitors. Synthesis and biological activity of quinolin-4-one and pyridopyrimidin-4-one surrogates for the chromen-4-one chemotype” (J Med Chem, 2010).
